Test results from ChEMBL document CHEMBL1128539, “Novel antagonists of platelet-activating factor. 2. Synthesis and structure-activity relationships of potent and long-acting heterofused [1,5]benzodiazepine and [1,4]diazepine derivatives of 2-methyl-1-phenylimidazo[4,5-c]pyridine” (J Med Chem, 1995).

Legend:
Canis familiaris [1] = assay: Duration of action in Conscious Dog at a dose of 0.1 mg/kg po; assay type: ADME, organism-based, Canis lupus familiaris; set-up: dose 0.1 mg/kg, route oral; conditions: in vivo
Canis familiaris [2] = assay: Duration of action in Conscious Dog at a dose of […] po; assay type: ADME, organism-based, Canis lupus familiaris; set-up: dose 0.025 mg/kg, route oral; conditions: in vivo
Canis familiaris [3] = assay: Duration of action in Conscious Dog at a dose of 0.075 mg/kg po; assay type: ADME, organism-based, Canis lupus familiaris; set-up: dose 0.075 mg/kg, route oral; conditions: in vivo
Canis familiaris [4] = assay: Duration of action in Conscious Dog at a dose of 0.05 mg/kg po; assay type: ADME, organism-based, Canis lupus familiaris; set-up: dose 0.05 mg/kg, route oral; conditions: in vivo
Canis familiaris [5] = assay: Duration of action in Conscious Dog at a dose of 0.15 mg/kg po; assay type: ADME, organism-based, Canis lupus familiaris; set-up: dose 0.15 mg/kg, route oral; conditions: in vivo
Canis familiaris [6] = assay: Duration of action in Conscious Dog at a dose of 0.5 mg/kg po; assay type: ADME, organism-based, Canis lupus familiaris; set-up: dose 0.5 mg/kg, route oral; conditions: in vivo
Canis familiaris [7] = assay: Duration of action in Conscious Dog at a dose of 0.2 mg/kg po; assay type: ADME, organism-based, Canis lupus familiaris; set-up: dose 0.2 mg/kg, route oral; conditions: in vivo
Canis familiaris [8] = assay: Duration of action in Conscious Dog at a dose of 0.3 mg/kg po; assay type: ADME, organism-based, Canis lupus familiaris; set-up: dose 0.3 mg/kg, route oral; conditions: in vivo
Canis familiaris [9] = assay: Duration of action in Conscious dog at a dose of 0.2 mg/kg po; assay type: ADME, organism-based, Canis lupus familiaris; set-up: dose 0.2 mg/kg, route oral; conditions: in vivo
Canis familiaris [10] = assay: Duration of action in Conscious Dog at a dose of […] po; assay type: ADME, organism-based, Canis lupus familiaris; conditions: in vivo
Canis familiaris [11] = assay: Duration of action in Conscious Dog at 0.1 mg/kg po; assay type: ADME, organism-based, Canis lupus familiaris; set-up: dose 0.1 mg/kg, route oral; conditions: in vivo
In short: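 Conscious dogs. Before dosing, each dog's minimum PAF concentration giving irreversible whole-blood aggregation was set (30–50 nM). Compound was given by gavage in minimal 0.01 M HCl. Blood drawn 2 h later was challenged ex vivo with 10× (or 30×) that PAF level. If uninhibited, a larger second dose was given and blood resampled 2 h later. If inhibited, sampling continued until predose aggregation returned.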

[12] = target: Platelet-activating factor receptor (Oryctolagus cuniculus); assay: In vitro antagonist activity against platelet activating factor (PAF) receptor, using washed rabbit platelets

## CCN(CC)C(=O)c1cnc2c(c1)N=C(c1ccc(-n3c(C)nc4cnccc43)cc1)CC(=O)N2C
Canis familiaris [1]
  Duration of action: 4 h

## Cc1nc2cnccc2n1-c1ccc(C2=Nc3c(C4CCCCC4)nn(C)c3N(C)C(=O)C2)cc1
Canis familiaris [2]
  Duration of action: 0 h
Canis familiaris [3]
  Duration of action: 8 h

## Cc1cc(C)c2c(n1)N(C)C(=O)CC(c1ccc(-n3c(C)nc4cnccc43)cc1)=N2
Canis familiaris [1]
  Duration of action: 9 h

## Cc1nc2cnccc2n1-c1ccc(C2=Nc3c(-c4cccnc4)nn(C)c3N(C)C(=O)C2)cc1
Canis familiaris [2]
  Duration of action: 9 h
Canis familiaris [4]
  Duration of action: > 10 h

## Cc1cc(C)c2c(n1)NC(=O)CC(c1ccc(-n3c(C)nc4cnccc43)cc1)=N2
Canis familiaris [5]
  Duration of action: 0 h
Canis familiaris [6]
  Duration of action: < 8 h

## Cc1nc2cnccc2n1-c1ccc(C2=Nc3cc(Br)cnc3N(C)C(=O)C2)cc1
Canis familiaris [7]
  Duration of action: 4 h

## Cc1nn(C)c2c1N=C(c1ccc(-n3c(C)nc4cnccc43)cc1)CC(=O)N2
Canis familiaris [8]
  Duration of action: 0 h

## Cc1nc2cnccc2n1-c1ccc(C2=Nc3cc(Cl)c(Cl)cc3-n3ccnc3C2)cc1
Canis familiaris [9]
  Duration of action: 7 h

## Cc1nn(C)c2c1N=C(c1ccc(-n3c(C)nc4cnccc43)cc1)CC(=O)N2C
Canis familiaris [7]
  Duration of action: 4 h

## Cc1nc2cnccc2n1-c1ccc(C2=Nc3c(-c4ccccc4)nn(C)c3N(C)C(=O)C2)cc1
Canis familiaris [1]
  Duration of action: > 8 h

## Cc1nc2cnccc2n1-c1ccc(C2=Nc3cc(C(=O)N4CCOCC4)cnc3N(C)C(=O)C2)cc1
Canis familiaris [10]
  Duration of action: 2 h

## Cc1nn(C)c2c1NC(=O)CC(c1ccc(-n3c(C)nc4cnccc43)cc1)=N2
Canis familiaris [5]
  Duration of action: 0 h
Canis familiaris [6]
  Duration of action: > 8 h

## Cc1nnc2n1-c1sc3c(c1C(c1ccccc1Cl)=NC2)CC(C(=O)N1CCOCC1)C3 (centres undefined) [BEPAFANT]
Canis familiaris [11]
  Duration of action: 7 h
[12]
  IC50: 73 nM

## CCOC(=O)C1=C(c2ccc(-n3c(C)nc4cnccc43)cc2)NC(C)=C(C(=O)Nc2ccccn2)C1c1ccccc1Cl (centres undefined)
Canis familiaris [3]
  Duration of action: 8 h
